We go through one compound from ChEMBL document CHEMBL3286371, “wALADin benzimidazoles differentially modulate the function of porphobilinogen synthase orthologs” (J Med Chem, 2014).

SMILES strings stand for the structures. Active and inactive are the calls of the source. The calls are words filed in the database; no cut-off is given here.

Assay [1] deals with T1, Delta-aminolevulinic acid dehydratase (Escherichia coli (strain K12)) (UniProt P0ACB2).
T1 sequence (whole entry): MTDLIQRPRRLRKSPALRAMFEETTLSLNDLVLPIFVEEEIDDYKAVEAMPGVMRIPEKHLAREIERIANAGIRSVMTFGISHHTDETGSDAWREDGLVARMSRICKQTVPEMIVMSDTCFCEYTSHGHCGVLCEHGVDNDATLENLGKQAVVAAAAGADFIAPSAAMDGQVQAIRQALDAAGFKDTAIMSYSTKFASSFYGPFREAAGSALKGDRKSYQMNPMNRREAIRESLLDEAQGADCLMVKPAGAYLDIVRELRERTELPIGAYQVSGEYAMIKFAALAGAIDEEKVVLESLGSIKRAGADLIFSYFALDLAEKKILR
The experiment in a line: Inhibition of Escherichia coli recombinant PBGS using 5-ALA as substrate at 50 to 200 uM at pH 7 to 8.5 by buffer scan assay.

Assay [2] addresses Delta-aminolevulinic acid dehydratase (Pseudomonas aeruginosa (strain ATCC 15692 / PAO1 / 1C / PRS 101 / LMG12228)) (UniProt Q59643). As to the kind of experiment: Activation of Pseudomonas aeruginosa PAO1 recombinant PBGS using 0.2 mM 5-ALA as substrate at 10 to 10000 uM at pH 7.5 by buffer scan assay in presence of 10 mM MgCl2.
Assay [3] has the same target. As to the kind of experiment: Inhibition of Pseudomonas aeruginosa PAO1 recombinant PBGS using 0.2 mM 5-ALA as substrate assessed as […] at 50 to 200 uM at pH 7.5 by buffer scan assay in presence of 1 mM MgCl2 and 1 to 1000 mM KCl.
Assay [4] concerns the target T2, Delta-aminolevulinic acid dehydratase, chloroplastic (Pisum sativum) (UniProt P30124).
T2 sequence (whole entry): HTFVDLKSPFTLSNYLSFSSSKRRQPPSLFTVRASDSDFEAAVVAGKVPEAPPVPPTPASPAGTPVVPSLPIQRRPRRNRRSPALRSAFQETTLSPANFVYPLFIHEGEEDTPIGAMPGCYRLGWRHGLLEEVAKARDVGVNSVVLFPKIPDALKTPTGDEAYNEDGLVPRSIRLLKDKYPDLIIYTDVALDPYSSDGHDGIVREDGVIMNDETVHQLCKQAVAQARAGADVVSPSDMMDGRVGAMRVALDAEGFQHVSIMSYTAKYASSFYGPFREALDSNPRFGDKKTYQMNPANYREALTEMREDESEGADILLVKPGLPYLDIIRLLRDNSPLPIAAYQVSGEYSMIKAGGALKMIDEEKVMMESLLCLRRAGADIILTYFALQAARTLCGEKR
The experiment in a line: Inhibition of Pisum sativum PBGS using 5-ALA as substrate at 8 to 2000 uM after 30 mins by nondenaturing PAGE analysis. The conditions noted are these: Lathyrus oleraceus.

Assay [5] addresses Delta-aminolevulinic acid dehydratase (Pseudomonas aeruginosa (strain ATCC 15692 / PAO1 / 1C / PRS 101 / LMG12228)) (UniProt Q59643). The experiment in a line: Inhibition of Pseudomonas aeruginosa PAO1 recombinant PBGS assessed as inhibition of octamer-inducing effect of K+ by nondenaturing PAGE analysis. An outline of the steps: (§1)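 PaPBGS (3 μg) preincubated 20 min at 37 °C in assay buffer with 1 mM Mg2+, 100 mM K+ and wALADin1, no 5-ALA. Run on 7.5% nondenaturing PAGE at 4 °C for 15–20 h. Coomassie for oligomer state; in-gel activity with 500 μM 5-ALA stained with Ehrlich's reagent.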

Assay [6] has the same target. As to the kind of experiment: Stimulation of Pseudomonas aeruginosa PAO1 recombinant PBGS assessed as stabilization of dimeric form at 8 to 2000 uM by nondenaturing PAGE analysis in presence of Mg2+ and K+. An outline of the steps:
as §1

Assay [7] concerns the target T3, Delta-aminolevulinic acid dehydratase (Escherichia coli (strain K12), UniProt P0ACB2).
T3 sequence (P0ACB2 whole entry): T1 sequence (whole entry)
The experiment in a line: Stimulation of Escherichia coli recombinant PBGS using 5-ALA as substrate. The gist of the method:
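E. coli PBGS at 200 nM subunit in 100 mM BTP-HCl pH 8.1 with 1 mM MgCl2, 10 μM ZnCl2, 5 mM DTT and 0.2 mM 5-ALA, 10 min at 36 °C. Porphobilinogen detected with Ehrlich's reagent. Activity normalized to control with 6.7% DMSO set at 100%. EC50 by log(agonist) vs response variable-slope fit.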

The target of assay [8] is T4, Delta-aminolevulinic acid dehydratase (Drosophila melanogaster, UniProt Q9VTV9).
T4 sequence (Q9VTV9 whole entry): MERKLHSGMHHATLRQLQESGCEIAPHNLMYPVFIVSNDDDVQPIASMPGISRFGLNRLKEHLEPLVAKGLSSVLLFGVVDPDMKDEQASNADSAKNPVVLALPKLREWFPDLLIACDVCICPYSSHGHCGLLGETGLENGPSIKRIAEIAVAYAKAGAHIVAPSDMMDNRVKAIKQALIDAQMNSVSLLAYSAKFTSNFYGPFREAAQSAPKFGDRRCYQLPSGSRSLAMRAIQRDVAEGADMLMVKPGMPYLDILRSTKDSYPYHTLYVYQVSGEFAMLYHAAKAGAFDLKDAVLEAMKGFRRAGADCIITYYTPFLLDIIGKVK
As to the kind of experiment: Inhibition of Drosophila melanogaster recombinant PBGS using 5-ALA as substrate.

Assay [9] has as its target T5, Delta-aminolevulinic acid dehydratase (Wolbachia sp. subsp. Brugia malayi (strain TRS)) (UniProt Q5GSR3).
T5 sequence (whole entry): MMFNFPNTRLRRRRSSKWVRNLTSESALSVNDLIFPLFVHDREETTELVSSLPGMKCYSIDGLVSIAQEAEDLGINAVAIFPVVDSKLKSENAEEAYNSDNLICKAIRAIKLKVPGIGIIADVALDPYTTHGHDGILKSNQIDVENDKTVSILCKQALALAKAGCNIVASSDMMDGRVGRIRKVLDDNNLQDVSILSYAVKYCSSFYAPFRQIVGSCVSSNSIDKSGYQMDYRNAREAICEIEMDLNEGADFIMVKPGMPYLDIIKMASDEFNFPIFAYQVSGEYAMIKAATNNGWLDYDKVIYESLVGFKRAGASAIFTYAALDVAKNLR
The conditions noted are these: 25 to 2500 uM.

Chain of Delta-aminolevulinic acid dehydratase (Pseudomonas aeruginosa (strain ATCC 15692 / PAO1 / 1C / PRS 101 / LMG12228)) (Q59643 whole entry): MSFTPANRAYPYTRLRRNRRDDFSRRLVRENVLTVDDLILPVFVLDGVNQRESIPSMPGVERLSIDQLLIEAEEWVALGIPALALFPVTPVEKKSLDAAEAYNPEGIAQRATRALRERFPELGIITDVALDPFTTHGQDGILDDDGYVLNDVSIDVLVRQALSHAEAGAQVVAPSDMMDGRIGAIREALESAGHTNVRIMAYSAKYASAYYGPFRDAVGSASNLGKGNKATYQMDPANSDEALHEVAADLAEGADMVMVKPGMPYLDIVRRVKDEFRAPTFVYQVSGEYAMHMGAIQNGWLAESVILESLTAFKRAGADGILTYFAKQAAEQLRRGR

Consider `O=C(O)c1ccc2c(c1)nc(CCNC(=O)c1cccs1)n2Cc1cccc(C(F)(F)F)c1`, for which the inhibition result in assay [1] and in assay [4] was “Active” throughout. The outcome in [2] was Active. Further, the inhibition entry in assay [3] and in [9] was “inactive” throughout. Further, the inhibition result in assay [5] was “Dose-dependent effect”. Besides, the result in assay [6] was inactive. Moreover, the EC50 in [7] came to 60 µM. Besides, the IC50 in [8] was found to be 1110 µM.

In general, EC50 refers to the concentration that produces a half-maximal response. The term IC50 denotes the concentration at which inhibition is half-maximal.
